Consider one molecule from ChEMBL document CHEMBL3797175, “Discovery of 6-(difluoro(6-(4-fluorophenyl)-[1,2,4]triazolo[4,3-b][1,2,4]triazin-3-yl)methyl)quinoline as a highly potent and selective c-Met inhibitor” (Eur J Med Chem, 2016).

SMILES strings stand for the structures. Activity calls are given as the source filed them. The rule behind the calls is not given here. A value given as a limit tells only on which side of the number the result lay.

Data set [1] concerns the target Tyrosine-protein kinase receptor TYRO3 (Homo sapiens) (UniProt Q06418). As to the kind of experiment: Inhibition of recombinant TYRO3 (unknown origin) using poly (Glu, Tyr) 4:1 as substrate at 1000 nM incubated for 60 mins by ELISA relative to control. The method, boiled down:
(§1)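 Recombinant tyrosine kinases assayed on wells precoated with poly(Glu,Tyr)4:1 (20 µg/mL). ATP 10 µmol/L in HEPES pH 7.4 buffer with MgCl2, MnCl2, Na3VO4 and DTT; compound in 1% DMSO, 1% DMSO as control. Reaction 60 min at 37 °C. Phosphotyrosine detected with PY99 and HRP anti-mouse, o-phenylenediamine, A490. Inhibition % relative to control; two experiments.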
In general terms: ELISA stands for enzyme-linked immunosorbent assay.

The subject of data set [2] is Epidermal growth factor receptor (Homo sapiens), P00533 [L858R,T790M]. The experiment in a line: Inhibition of EGFR T790M/L858R double mutant (unknown origin) using poly (Glu, Tyr) 4:1 as substrate at 1000 nM incubated for 60 mins by ELISA relative to control. The data set is classed as protein assay. The method, boiled down:
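Recombinant kinase, ELISA on a poly(Glu,Tyr)4:1 coat (20 μg/mL). 10 μmol/L ATP in HEPES pH 7.4 with MgCl2, MnCl2, Na3VO4 and DTT; 1% DMSO. Reaction 60 min at 37 °C. Phosphotyrosine detected with PY99 and HRP anti-mouse IgG, o-phenylenediamine substrate, A490. Inhibition % versus DMSO control; two separate experiments.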

The target of data set [3] is Receptor tyrosine-protein kinase erbB-2 (Homo sapiens) (UniProt P04626). As to the kind of experiment: Inhibition of recombinant ERBB2 (unknown origin) using poly (Glu, Tyr) 4:1 as substrate at 1000 nM incubated for 60 mins by ELISA relative to control. The method, boiled down: as §1
Receptor tyrosine-protein kinase erbB-2 (Homo sapiens), sequence (P04626 whole entry): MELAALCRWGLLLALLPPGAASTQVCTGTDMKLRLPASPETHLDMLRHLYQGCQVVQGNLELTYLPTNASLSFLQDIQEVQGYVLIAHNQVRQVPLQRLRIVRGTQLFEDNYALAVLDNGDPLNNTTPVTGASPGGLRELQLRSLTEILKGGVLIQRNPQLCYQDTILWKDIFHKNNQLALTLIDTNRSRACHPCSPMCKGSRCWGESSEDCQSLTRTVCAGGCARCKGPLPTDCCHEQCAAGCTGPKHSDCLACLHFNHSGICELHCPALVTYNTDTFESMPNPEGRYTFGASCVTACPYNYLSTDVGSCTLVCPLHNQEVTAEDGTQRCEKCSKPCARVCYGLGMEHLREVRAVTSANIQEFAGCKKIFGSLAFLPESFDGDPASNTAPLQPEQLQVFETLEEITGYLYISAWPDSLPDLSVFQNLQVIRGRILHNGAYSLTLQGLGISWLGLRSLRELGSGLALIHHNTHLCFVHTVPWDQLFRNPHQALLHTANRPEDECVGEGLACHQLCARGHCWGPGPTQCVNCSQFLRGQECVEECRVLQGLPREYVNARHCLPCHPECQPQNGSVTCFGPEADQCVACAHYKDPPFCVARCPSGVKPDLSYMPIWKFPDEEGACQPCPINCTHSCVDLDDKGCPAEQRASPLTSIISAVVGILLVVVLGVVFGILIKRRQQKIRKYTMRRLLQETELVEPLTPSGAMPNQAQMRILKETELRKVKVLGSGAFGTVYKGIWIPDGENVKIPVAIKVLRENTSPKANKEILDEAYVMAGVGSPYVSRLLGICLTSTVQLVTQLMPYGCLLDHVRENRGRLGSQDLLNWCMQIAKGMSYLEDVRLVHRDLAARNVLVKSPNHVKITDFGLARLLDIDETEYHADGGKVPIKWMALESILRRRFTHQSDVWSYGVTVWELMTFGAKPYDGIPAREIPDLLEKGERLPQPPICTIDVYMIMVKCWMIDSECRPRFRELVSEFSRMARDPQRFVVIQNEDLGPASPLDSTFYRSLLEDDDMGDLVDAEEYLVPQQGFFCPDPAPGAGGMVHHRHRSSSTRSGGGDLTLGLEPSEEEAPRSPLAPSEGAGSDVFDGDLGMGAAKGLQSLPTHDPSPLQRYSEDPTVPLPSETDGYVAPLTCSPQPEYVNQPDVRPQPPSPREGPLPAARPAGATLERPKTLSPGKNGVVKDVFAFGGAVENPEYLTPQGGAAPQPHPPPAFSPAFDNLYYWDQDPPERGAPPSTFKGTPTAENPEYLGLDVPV
The nature of data set [4]: Selectivity ratio of IC50 for human AGS cells to IC50 for human MKN45 cells. The data set is classed as ADME, cell-based. An outline of the steps: (§2)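 Both IC50s in each ratio come from one proliferation assay. Cells were seeded and exposed the next day to a range of concentrations for 72 h, then read by SRB or MTT. IC50s were fitted by four-parameter concentration–response, with each concentration at least in triplicate and at least 2 experiments. BaF3/TPR-Met is murine pre-B BaF3 transfected with TPR-MET and puromycin-selected.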

A short description of data set [5]: Selectivity ratio of IC50 for human SNU16 cells to IC50 for mouse BAF3 cells expressing TPR-MET. It is filed as ADME, cell-based.
Data set [6] is described as follows: Selectivity ratio of IC50 for human SNU1 cells to IC50 for human EBC1 cells. The data set is classed as ADME, cell-based.
Data set [7] deals with Fibroblast growth factor receptor 1 (Homo sapiens) (UniProt P11362). The experiment in a line: Inhibition of recombinant FGFR1 (unknown origin) using poly (Glu, Tyr) 4:1 as substrate at 1000 nM incubated for 60 mins by ELISA relative to control. The method, boiled down: as §1
Fibroblast growth factor receptor 1 (Homo sapiens), sequence (P11362 22-822 limits assumed): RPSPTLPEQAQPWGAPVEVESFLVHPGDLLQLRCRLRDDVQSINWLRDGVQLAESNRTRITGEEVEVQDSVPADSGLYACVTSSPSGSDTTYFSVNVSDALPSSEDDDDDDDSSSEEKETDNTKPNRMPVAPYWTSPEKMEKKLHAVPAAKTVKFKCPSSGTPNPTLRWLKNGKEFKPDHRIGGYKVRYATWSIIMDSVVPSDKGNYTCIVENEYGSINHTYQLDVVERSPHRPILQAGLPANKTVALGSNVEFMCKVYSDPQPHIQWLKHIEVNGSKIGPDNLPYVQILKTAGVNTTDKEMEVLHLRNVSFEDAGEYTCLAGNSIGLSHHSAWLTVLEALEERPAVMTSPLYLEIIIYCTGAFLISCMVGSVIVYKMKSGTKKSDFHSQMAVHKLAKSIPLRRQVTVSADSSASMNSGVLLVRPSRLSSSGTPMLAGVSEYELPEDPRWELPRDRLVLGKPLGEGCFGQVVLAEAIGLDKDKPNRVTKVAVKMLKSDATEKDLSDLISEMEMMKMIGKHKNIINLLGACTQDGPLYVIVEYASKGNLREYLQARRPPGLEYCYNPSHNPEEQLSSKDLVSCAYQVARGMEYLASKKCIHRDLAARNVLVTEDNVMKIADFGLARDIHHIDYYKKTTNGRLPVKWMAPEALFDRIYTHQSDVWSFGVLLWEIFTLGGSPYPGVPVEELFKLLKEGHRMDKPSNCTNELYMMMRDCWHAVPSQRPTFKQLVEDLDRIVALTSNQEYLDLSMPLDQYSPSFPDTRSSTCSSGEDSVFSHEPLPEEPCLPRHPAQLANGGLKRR
In data set [8] the target is T1, Hepatocyte growth factor receptor (Homo sapiens, UniProt P08581). As to the kind of experiment: Inhibition of c-Met in HGF stimulated human U87MG cells assessed as reduction in AKT phosphorylation at Serine 473 at 10 nM after 1 hr by Western blot analysis. It is filed as cell-based. The note with it: U-87MG ATCC. The method, boiled down:
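U87MG cells serum-starved 24 h, treated 1 h at 37 °C, then stimulated with HGF 100 ng/mL for 15 min. Lysed in SDS buffer, run on 10% SDS-PAGE and immunoblotted for phospho-ERK1/2 and phospho-AKT; ECL detection.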
For orientation: A western blot detects proteins with antibodies after separation by electrophoresis.

The target in data set [9] is T1, Hepatocyte growth factor receptor. The experiment in a line: Inhibition of c-Met in human EBC1 cells assessed as reduction in ERK phosphorylation at Tyrosine 204 at 10 nM after 1 hr by Western blot analysis. It is filed as cell-based. An outline of the steps: (§3)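 EBC-1 or MKN45 cells treated with compound 1 h at 37 °C without HGF, then lysed in 1× SDS sample buffer. Lysates run on 10% SDS-PAGE and transferred to nitrocellulose. Probed with antibodies to c-Met, phospho-c-Met, phospho-ERK1/2, phospho-AKT, AKT and GAPDH, then HRP secondary. ECL detection.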

For data set [10] the target is unchanged. The experiment in a line: Inhibition of c-Met phosphorylation at Tyrosine 1235 in human EBC1 cells at 10 nM after 1 hr by Western blot analysis. The data set is classed as cell-based. The method, boiled down:
as §3

For the next data set, the system named is SNU1. The experiment in a line: Antiproliferative activity against human SNU1 cells after 72 hrs by SRB or MTT assay. It is filed as functional, cell-based. The following applies: SNU1, 72 h. The method, boiled down: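 Cells seeded, exposed next day to a range of concentrations for 72 h. Growth read by sulforhodamine B or MTT. IC50 from four-parameter concentration-response fit. Each concentration tested at least in triplicate, with at least 2 experiments.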
For orientation: Formazan colour is commonly taken as a measure of viable cells.

Data set [11] in a line: Antitumor activity against human MKN45 cells xenografted in athymic nude mouse assessed as tumor growth inhibition at 25 mg/kg, po bid for 21 days measured twice a week during compound dosing relative to control. The note with it: MKN-45, po, 504 h, read-out: TGI. The data set is classed as functional. The method, boiled down: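 Nude mice bearing s.c. tumours. Cells were first grown s.c. to 700–800 mm³, then 1.5 mm³ fragments were transplanted s.c. into the right flank. Mice were randomised at 100–200 mm³ (n=6 treated, n=12 vehicle) and dosed orally twice daily for 21 days. Caliper measurement twice weekly; TV = length×width²/2. TGI taken on the final day versus vehicle; Student's t test.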

The nature of data set [12]: Selectivity ratio of IC50 for human NCI-H1299 cells to IC50 for human MKN45 cells. The data set is classed as ADME, cell-based. An outline of the steps:
as §2

The nature of data set [13]: Selectivity ratio of IC50 for human NCI-H596 cells to IC50 for human EBC1 cells. It is filed as ADME, cell-based. The method, boiled down: as §2
The nature of data set [14]: Selectivity ratio of IC50 for human NCI-H596 cells to IC50 for mouse BAF3 cells expressing TPR-MET. It is filed as ADME, cell-based. The method, boiled down:
as §2

Data set [15] in a line: Selectivity ratio of IC50 for human NCI-H3122 cells to IC50 for human EBC1 cells. It is filed as ADME, cell-based. An outline of the steps:
as §2

Data set [16] in a line: Selectivity ratio of IC50 for human NCI-H460 cells to IC50 for human EBC1 cells. It is filed as ADME, cell-based. The method, boiled down:
as §2

Data set [17] is described as follows: Selectivity ratio of IC50 for human NCI-H226 cells to IC50 for human EBC1 cells. The data set is classed as ADME, cell-based. An outline of the steps:
as §2

Data set [18] is described as follows: Selectivity ratio of IC50 for human NCI-H226 cells to IC50 for human MKN45 cells. The data set is classed as ADME, cell-based. An outline of the steps:
as §2

Data set [19] is described as follows: Selectivity ratio of IC50 for human NCI-H661 cells to IC50 for mouse BAF3 cells expressing TPR-MET. It is filed as ADME, cell-based. The method, boiled down:
as §2

A short description of data set [20]: Selectivity ratio of IC50 for human Calu3 cells to IC50 for human MKN45 cells. The data set is classed as ADME, cell-based. The note with it: mkn-45. The method, boiled down: as §2
Data set [21] can be described thus: Selectivity ratio of IC50 for human SGC7901 cells to IC50 for human MKN45 cells. It is filed as ADME, cell-based. The following applies: sgc-7901. An outline of the steps: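 Each cell line was seeded in 96-well plates, then exposed the next day to a range of compound concentrations for 72 h. Growth was read by SRB or MTT assay, and IC50 was fitted by a four-parameter concentration-response curve. Each concentration was run at least in triplicate, in at least 2 experiments. BaF3/TPR-Met are murine pre-B BaF3 cells transfected with TPR-MET cDNA and selected in puromycin.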

A short description of data set [22]: Selectivity ratio of IC50 for human BGC823 cells to IC50 for human EBC1 cells. The note with it: bgc-823. The data set is classed as ADME, cell-based. The method, boiled down: as §2

T1 sequence (P08581 whole entry): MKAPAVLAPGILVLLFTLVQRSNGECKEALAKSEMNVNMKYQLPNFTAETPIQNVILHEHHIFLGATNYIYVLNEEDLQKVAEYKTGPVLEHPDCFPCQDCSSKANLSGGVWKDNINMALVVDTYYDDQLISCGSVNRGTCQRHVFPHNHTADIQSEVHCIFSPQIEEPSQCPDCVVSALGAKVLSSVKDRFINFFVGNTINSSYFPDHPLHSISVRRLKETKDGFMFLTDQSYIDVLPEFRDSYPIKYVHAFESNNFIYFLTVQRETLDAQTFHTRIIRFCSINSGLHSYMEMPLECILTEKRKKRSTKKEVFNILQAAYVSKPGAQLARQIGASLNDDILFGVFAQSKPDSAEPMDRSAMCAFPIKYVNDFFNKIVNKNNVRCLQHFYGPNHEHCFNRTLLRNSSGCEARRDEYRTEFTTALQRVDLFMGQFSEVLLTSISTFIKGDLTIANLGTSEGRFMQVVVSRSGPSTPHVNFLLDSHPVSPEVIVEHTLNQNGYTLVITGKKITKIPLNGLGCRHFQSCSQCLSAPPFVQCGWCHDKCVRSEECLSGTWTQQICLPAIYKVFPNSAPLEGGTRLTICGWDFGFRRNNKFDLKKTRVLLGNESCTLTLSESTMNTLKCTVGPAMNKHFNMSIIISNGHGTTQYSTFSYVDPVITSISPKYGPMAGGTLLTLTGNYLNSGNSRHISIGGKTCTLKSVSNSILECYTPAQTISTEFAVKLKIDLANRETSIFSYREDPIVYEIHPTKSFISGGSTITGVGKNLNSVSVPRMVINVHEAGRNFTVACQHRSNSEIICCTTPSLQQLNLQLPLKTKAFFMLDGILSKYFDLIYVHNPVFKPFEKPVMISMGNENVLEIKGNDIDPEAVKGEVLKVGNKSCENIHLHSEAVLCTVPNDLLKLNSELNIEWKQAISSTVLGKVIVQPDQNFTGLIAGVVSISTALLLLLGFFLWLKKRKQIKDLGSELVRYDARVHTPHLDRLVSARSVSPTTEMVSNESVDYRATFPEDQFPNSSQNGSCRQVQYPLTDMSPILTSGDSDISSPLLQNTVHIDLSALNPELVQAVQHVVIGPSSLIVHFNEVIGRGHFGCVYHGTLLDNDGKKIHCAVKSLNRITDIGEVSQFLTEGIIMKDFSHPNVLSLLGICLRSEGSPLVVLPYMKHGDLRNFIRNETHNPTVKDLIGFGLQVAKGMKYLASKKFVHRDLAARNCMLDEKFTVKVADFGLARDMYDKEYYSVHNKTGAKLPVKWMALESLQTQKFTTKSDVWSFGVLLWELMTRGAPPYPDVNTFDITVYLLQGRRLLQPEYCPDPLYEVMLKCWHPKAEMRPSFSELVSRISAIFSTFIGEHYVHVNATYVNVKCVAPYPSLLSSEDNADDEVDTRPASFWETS
Epidermal growth factor receptor (Homo sapiens), P00533 [L858R,T790M], sequence (P00533 whole entry T790M/L858R, looked up): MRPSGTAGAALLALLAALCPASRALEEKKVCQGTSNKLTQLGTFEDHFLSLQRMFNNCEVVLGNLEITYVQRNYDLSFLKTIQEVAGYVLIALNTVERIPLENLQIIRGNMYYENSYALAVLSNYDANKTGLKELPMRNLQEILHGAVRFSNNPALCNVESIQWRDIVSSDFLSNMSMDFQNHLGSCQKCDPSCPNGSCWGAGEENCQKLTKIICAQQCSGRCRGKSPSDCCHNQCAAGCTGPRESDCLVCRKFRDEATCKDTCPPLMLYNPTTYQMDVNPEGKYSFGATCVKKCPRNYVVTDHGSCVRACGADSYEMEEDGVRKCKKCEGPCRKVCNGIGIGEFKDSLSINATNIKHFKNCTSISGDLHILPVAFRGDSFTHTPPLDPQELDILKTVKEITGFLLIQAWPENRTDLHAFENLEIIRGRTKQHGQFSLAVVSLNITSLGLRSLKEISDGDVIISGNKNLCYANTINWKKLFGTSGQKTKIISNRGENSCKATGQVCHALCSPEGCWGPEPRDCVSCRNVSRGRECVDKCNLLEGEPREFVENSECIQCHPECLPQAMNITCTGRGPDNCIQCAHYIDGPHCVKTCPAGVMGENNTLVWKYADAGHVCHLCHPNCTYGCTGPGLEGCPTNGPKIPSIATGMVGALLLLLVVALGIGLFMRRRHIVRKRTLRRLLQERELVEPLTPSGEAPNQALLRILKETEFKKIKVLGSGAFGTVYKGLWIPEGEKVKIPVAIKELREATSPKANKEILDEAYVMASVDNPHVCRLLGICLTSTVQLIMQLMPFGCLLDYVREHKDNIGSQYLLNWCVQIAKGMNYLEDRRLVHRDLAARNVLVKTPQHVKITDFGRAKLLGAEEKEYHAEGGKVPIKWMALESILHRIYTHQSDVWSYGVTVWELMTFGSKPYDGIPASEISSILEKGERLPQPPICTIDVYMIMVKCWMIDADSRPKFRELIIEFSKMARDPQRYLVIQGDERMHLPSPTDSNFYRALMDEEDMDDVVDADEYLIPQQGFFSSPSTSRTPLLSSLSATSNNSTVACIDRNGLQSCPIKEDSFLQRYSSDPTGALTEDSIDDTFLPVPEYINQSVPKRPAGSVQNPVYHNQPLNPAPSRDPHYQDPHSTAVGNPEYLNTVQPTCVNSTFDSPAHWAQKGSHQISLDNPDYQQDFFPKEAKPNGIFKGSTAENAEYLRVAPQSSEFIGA

Consider `Fc1ccc(-c2cnc3nnc(C(F)(F)c4ccc5ncccc5c4)n3n2)cc1`, for which the inhibition in data set [1] amounted to 10.1%; in data set [2], 28.9%; in data set [3], 31.5%; in data set [7], 12.8%. Moreover, the “Ratio IC50” value in data set [4], in data set [5], in data set [6], in [12], in data set [13] and in data set [14] was 10000 in each case. The “Ratio IC50” value in data set [15] was 10000; in data set [16], 10000; in data set [17] it was greater than 10000; in [18], greater than 10000; in data set [19], greater than 10000; in data set [20], greater than 10000. The Ratio IC50 in data set [21] and in data set [22] was greater than 10000 each time. For the same molecule, the inhibition entry in [8], in [9] and in data set [10] was “Active” each time. In the data set with SNU1, this molecule displayed an IC50 greater than 10 µM. For the same molecule, in data set [11], the inhibition in vivo at 25 mg/kg came to 96.5%.

What is called inhibition is how much of the control response was suppressed. What is called IC50 is the concentration at which inhibition is half-maximal. A higher IC50 goes with a need for much substance.
